Data from ChEMBL document CHEMBL1138362, “Dihydro-alkylthio-benzyl-oxopyrimidines as inhibitors of reverse transcriptase: synthesis and rationalization of the biological data on both wild-type enzyme and relevant clinical mutants” (J Med Chem, 2007).

System: Human immunodeficiency virus 1
Assay: Antiviral activity against HIV1 with reverse transcriptase K103N mutation in MT4 cells after 5 days by MTT method
Type: functional, organism-based
Settings: Human immunodeficiency virus 1, MT4, 120 h
How it was run: (§1)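 MT-4 cells from the NIH AIDS Reagent Program were infected with mutant HIV-1 (K103N or Y188L, from the MRC Centralised Facility) in the presence of graded drug concentrations. Mock-infected cells were used for cytotoxicity. Viable cells were counted by MTT colorimetry at day 5 post-infection.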

SMILES | EC50 [µM]
COc1ccc(/C=C/CSc2nc(C(C)c3c(Cl)cccc3Cl)c(C)c(=O)[nH]2)cc1 (stereo not drawn) | 2.47
Cc1c(Cc2c(F)cccc2F)nc(SCC(=O)c2ccc([N+](=O)[O-])cc2)[nH]c1=O | > 58
CCC(c1nc(SCc2ccc(OC)cc2)[nH]c(=O)c1C)c1c(F)cccc1F (stereo not drawn) | 6.13
COc1ccc(CSc2nc(C(C)c3c(F)cccc3F)c(C)c(=O)[nH]2)cc1 (stereo not drawn) | 0.55
Cc1c(Cc2ccc(C#N)cc2)nc(SCC(=O)c2ccccc2)[nH]c1=O | > 67.2
COc1ccc(C#CCSc2nc(C(C)c3c(Cl)cccc3Cl)c(C)c(=O)[nH]2)cc1 (stereo not drawn) | > 54.5
CCc1c(Cc2c(Cl)cccc2Cl)nc(SC/C=C/c2ccc([N+](=O)[O-])cc2)[nH]c1=O | > 32.1
COc1ccc(COCCSc2nc(Cc3c(Cl)cccc3Cl)c(C)c(=O)[nH]2)cc1 | 3.44
COc1ccc(/C=C/Sc2nc(Cc3c(Cl)cccc3Cl)c(C)c(=O)[nH]2)cc1 | > 57.7
CCc1c(Cc2c(F)cccc2F)nc(SCc2ccc(OC)cc2)[nH]c1=O | 10.3
Cc1c(Cc2c(F)cccc2F)nc(SCC(=O)c2ccc(Cl)cc2)[nH]c1=O | > 59.5
COc1ccc(COCCSc2nc(C(C)c3c(F)cccc3F)c(C)c(=O)[nH]2)cc1 (stereo not drawn) | 0.92
COc1ccc(COCCSc2nc(C(C)c3c(Cl)cccc3Cl)c(C)c(=O)[nH]2)cc1 (stereo not drawn) | 6.47
CCc1c(C(C)c2c(F)cccc2F)nc(SC/C=C/c2ccc(C#N)cc2)[nH]c1=O (stereo not drawn) | > 27.2

System: Human immunodeficiency virus 1
Assay: Antiviral activity against wild type HIV1 NL4-3 in MT4 cells after 5 days by MTT method
Type: functional, organism-based
Settings: Human immunodeficiency virus 1, NL4-3, MT4, 120 h
How it was run: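 MT-4 lymphoid cells, infected with HIV-1 or mock-infected (for cytotoxicity), held with a range of drug concentrations; viable cells scored at day 5 post-infection by tetrazolium (MTT) colorimetry.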

SMILES | EC50 [nM]
COc1ccc(/C=C/CSc2nc(C(C)c3c(Cl)cccc3Cl)c(C)c(=O)[nH]2)cc1 (stereo not drawn) | 9
Cc1c(Cc2c(F)cccc2F)nc(SCC(=O)c2ccc([N+](=O)[O-])cc2)[nH]c1=O | 370
CCC(c1nc(SCc2ccc(OC)cc2)[nH]c(=O)c1C)c1c(F)cccc1F (stereo not drawn) | 1.9
COc1ccc(CSc2nc(C(C)c3c(F)cccc3F)c(C)c(=O)[nH]2)cc1 (stereo not drawn) | 0.025
Cc1c(Cc2ccc(C#N)cc2)nc(SCC(=O)c2ccccc2)[nH]c1=O | > 67200
COc1ccc(C#CCSc2nc(C(C)c3c(Cl)cccc3Cl)c(C)c(=O)[nH]2)cc1 (stereo not drawn) | 500
CCc1c(Cc2c(Cl)cccc2Cl)nc(SC/C=C/c2ccc([N+](=O)[O-])cc2)[nH]c1=O | 610
COc1ccc(COCCSc2nc(Cc3c(Cl)cccc3Cl)c(C)c(=O)[nH]2)cc1 | 21
COc1ccc(/C=C/Sc2nc(Cc3c(Cl)cccc3Cl)c(C)c(=O)[nH]2)cc1 | > 57700
CCc1c(Cc2c(F)cccc2F)nc(SCc2ccc(OC)cc2)[nH]c1=O | 12
Cc1c(Cc2c(F)cccc2F)nc(SCC(=O)c2ccc(Cl)cc2)[nH]c1=O | 3760
COc1ccc(COCCSc2nc(C(C)c3c(F)cccc3F)c(C)c(=O)[nH]2)cc1 (stereo not drawn) | 1.1
COc1ccc(COCCSc2nc(C(C)c3c(Cl)cccc3Cl)c(C)c(=O)[nH]2)cc1 (stereo not drawn) | 63
CCc1c(C(C)c2c(F)cccc2F)nc(SC/C=C/c2ccc(C#N)cc2)[nH]c1=O (stereo not drawn) | 590

System: Human immunodeficiency virus type 1 reverse transcriptase (Human immunodeficiency virus 1), Q72547 [Y181I]
Assay: Antiviral activity against HIV1 reverse transcriptase Y181I mutant
Settings: not given

SMILES | ID50 [µM]
COc1ccc(/C=C/CSc2nc(C(C)c3c(Cl)cccc3Cl)c(C)c(=O)[nH]2)cc1 (stereo not drawn) | > 20
Cc1c(Cc2c(F)cccc2F)nc(SCC(=O)c2ccc([N+](=O)[O-])cc2)[nH]c1=O | > 20
CCC(c1nc(SCc2ccc(OC)cc2)[nH]c(=O)c1C)c1c(F)cccc1F (stereo not drawn) | > 20
COc1ccc(CSc2nc(C(C)c3c(F)cccc3F)c(C)c(=O)[nH]2)cc1 (stereo not drawn) | > 20
Cc1c(Cc2ccc(C#N)cc2)nc(SCC(=O)c2ccccc2)[nH]c1=O | > 20
COc1ccc(C#CCSc2nc(C(C)c3c(Cl)cccc3Cl)c(C)c(=O)[nH]2)cc1 (stereo not drawn) | > 20
CCc1c(Cc2c(Cl)cccc2Cl)nc(SC/C=C/c2ccc([N+](=O)[O-])cc2)[nH]c1=O | > 20
COc1ccc(COCCSc2nc(Cc3c(Cl)cccc3Cl)c(C)c(=O)[nH]2)cc1 | > 20
COc1ccc(/C=C/Sc2nc(Cc3c(Cl)cccc3Cl)c(C)c(=O)[nH]2)cc1 | > 20
CCc1c(Cc2c(F)cccc2F)nc(SCc2ccc(OC)cc2)[nH]c1=O | > 20
Cc1c(Cc2c(F)cccc2F)nc(SCC(=O)c2ccc(Cl)cc2)[nH]c1=O | > 20
COc1ccc(COCCSc2nc(C(C)c3c(F)cccc3F)c(C)c(=O)[nH]2)cc1 (stereo not drawn) | > 20
COc1ccc(COCCSc2nc(C(C)c3c(Cl)cccc3Cl)c(C)c(=O)[nH]2)cc1 (stereo not drawn) | > 20
CCc1c(C(C)c2c(F)cccc2F)nc(SC/C=C/c2ccc(C#N)cc2)[nH]c1=O (stereo not drawn) | > 20

System: Human immunodeficiency virus 1
Assay: Antiviral activity against HIV1 with reverse transcriptase Y188L mutation in MT4 cells after 5 days by MTT method
Type: functional, organism-based
Settings: Human immunodeficiency virus 1, MT4, 120 h
How it was run: as §1

SMILES | EC50 [µM]
COc1ccc(/C=C/CSc2nc(C(C)c3c(Cl)cccc3Cl)c(C)c(=O)[nH]2)cc1 (stereo not drawn) | 1.26
Cc1c(Cc2c(F)cccc2F)nc(SCC(=O)c2ccc([N+](=O)[O-])cc2)[nH]c1=O | > 58
CCC(c1nc(SCc2ccc(OC)cc2)[nH]c(=O)c1C)c1c(F)cccc1F (stereo not drawn) | 1.46
COc1ccc(CSc2nc(C(C)c3c(F)cccc3F)c(C)c(=O)[nH]2)cc1 (stereo not drawn) | 0.95
Cc1c(Cc2ccc(C#N)cc2)nc(SCC(=O)c2ccccc2)[nH]c1=O | > 67.2
COc1ccc(C#CCSc2nc(C(C)c3c(Cl)cccc3Cl)c(C)c(=O)[nH]2)cc1 (stereo not drawn) | 24.8
CCc1c(Cc2c(Cl)cccc2Cl)nc(SC/C=C/c2ccc([N+](=O)[O-])cc2)[nH]c1=O | > 32.1
COc1ccc(COCCSc2nc(Cc3c(Cl)cccc3Cl)c(C)c(=O)[nH]2)cc1 | 1.72
COc1ccc(/C=C/Sc2nc(Cc3c(Cl)cccc3Cl)c(C)c(=O)[nH]2)cc1 | > 57.7
CCc1c(Cc2c(F)cccc2F)nc(SCc2ccc(OC)cc2)[nH]c1=O | > 62.2
Cc1c(Cc2c(F)cccc2F)nc(SCC(=O)c2ccc(Cl)cc2)[nH]c1=O | > 59.5
COc1ccc(COCCSc2nc(C(C)c3c(F)cccc3F)c(C)c(=O)[nH]2)cc1 (stereo not drawn) | 0.32
COc1ccc(COCCSc2nc(C(C)c3c(Cl)cccc3Cl)c(C)c(=O)[nH]2)cc1 (stereo not drawn) | 2.5
CCc1c(C(C)c2c(F)cccc2F)nc(SC/C=C/c2ccc(C#N)cc2)[nH]c1=O (stereo not drawn) | > 27.2

System: Human immunodeficiency virus 1
Assay: Antiviral activity against HIV1 with reverse transcriptase Y181C mutation in MT4 cells after 5 days by MTT method
Type: functional, organism-based
Settings: Human immunodeficiency virus 1, MT4, 120 h

SMILES | EC50 [µM]
COc1ccc(/C=C/CSc2nc(C(C)c3c(Cl)cccc3Cl)c(C)c(=O)[nH]2)cc1 (stereo not drawn) | 3.6
Cc1c(Cc2c(F)cccc2F)nc(SCC(=O)c2ccc([N+](=O)[O-])cc2)[nH]c1=O | 4.18
CCC(c1nc(SCc2ccc(OC)cc2)[nH]c(=O)c1C)c1c(F)cccc1F (stereo not drawn) | 5.02
COc1ccc(CSc2nc(C(C)c3c(F)cccc3F)c(C)c(=O)[nH]2)cc1 (stereo not drawn) | 0.3
Cc1c(Cc2ccc(C#N)cc2)nc(SCC(=O)c2ccccc2)[nH]c1=O | > 67.2
COc1ccc(C#CCSc2nc(C(C)c3c(Cl)cccc3Cl)c(C)c(=O)[nH]2)cc1 (stereo not drawn) | 33.5
CCc1c(Cc2c(Cl)cccc2Cl)nc(SC/C=C/c2ccc([N+](=O)[O-])cc2)[nH]c1=O | 4.2
COc1ccc(COCCSc2nc(Cc3c(Cl)cccc3Cl)c(C)c(=O)[nH]2)cc1 | 3.01
COc1ccc(/C=C/Sc2nc(Cc3c(Cl)cccc3Cl)c(C)c(=O)[nH]2)cc1 | > 57.7
CCc1c(Cc2c(F)cccc2F)nc(SCc2ccc(OC)cc2)[nH]c1=O | 1.45
Cc1c(Cc2c(F)cccc2F)nc(SCC(=O)c2ccc(Cl)cc2)[nH]c1=O | 3.69
COc1ccc(COCCSc2nc(C(C)c3c(F)cccc3F)c(C)c(=O)[nH]2)cc1 (stereo not drawn) | 0.65
COc1ccc(COCCSc2nc(C(C)c3c(Cl)cccc3Cl)c(C)c(=O)[nH]2)cc1 (stereo not drawn) | 8.98
CCc1c(C(C)c2c(F)cccc2F)nc(SC/C=C/c2ccc(C#N)cc2)[nH]c1=O (stereo not drawn) | > 27.2

System: Human immunodeficiency virus 1 [K103N]
Assay: Antiviral activity against HIV1 reverse transcriptase K103N mutant
Settings: not given

SMILES | ID50 [µM]
COc1ccc(/C=C/CSc2nc(C(C)c3c(Cl)cccc3Cl)c(C)c(=O)[nH]2)cc1 (stereo not drawn) | > 20
Cc1c(Cc2c(F)cccc2F)nc(SCC(=O)c2ccc([N+](=O)[O-])cc2)[nH]c1=O | > 20
CCC(c1nc(SCc2ccc(OC)cc2)[nH]c(=O)c1C)c1c(F)cccc1F (stereo not drawn) | > 20
COc1ccc(CSc2nc(C(C)c3c(F)cccc3F)c(C)c(=O)[nH]2)cc1 (stereo not drawn) | 45
Cc1c(Cc2ccc(C#N)cc2)nc(SCC(=O)c2ccccc2)[nH]c1=O | > 20
COc1ccc(C#CCSc2nc(C(C)c3c(Cl)cccc3Cl)c(C)c(=O)[nH]2)cc1 (stereo not drawn) | > 20
CCc1c(Cc2c(Cl)cccc2Cl)nc(SC/C=C/c2ccc([N+](=O)[O-])cc2)[nH]c1=O | > 20
COc1ccc(COCCSc2nc(Cc3c(Cl)cccc3Cl)c(C)c(=O)[nH]2)cc1 | 56
COc1ccc(/C=C/Sc2nc(Cc3c(Cl)cccc3Cl)c(C)c(=O)[nH]2)cc1 | > 20
CCc1c(Cc2c(F)cccc2F)nc(SCc2ccc(OC)cc2)[nH]c1=O | > 20
Cc1c(Cc2c(F)cccc2F)nc(SCC(=O)c2ccc(Cl)cc2)[nH]c1=O | > 20
COc1ccc(COCCSc2nc(C(C)c3c(F)cccc3F)c(C)c(=O)[nH]2)cc1 (stereo not drawn) | 9.94
COc1ccc(COCCSc2nc(C(C)c3c(Cl)cccc3Cl)c(C)c(=O)[nH]2)cc1 (stereo not drawn) | 57.3
CCc1c(C(C)c2c(F)cccc2F)nc(SC/C=C/c2ccc(C#N)cc2)[nH]c1=O (stereo not drawn) | > 20

Target: Human immunodeficiency virus type 1 reverse transcriptase (Human immunodeficiency virus 1) (UniProt Q72547)
Assay: Antiviral activity against wild type HIV1 reverse transcriptase
Settings: not given

SMILES | ID50 [µM]
COc1ccc(/C=C/CSc2nc(C(C)c3c(Cl)cccc3Cl)c(C)c(=O)[nH]2)cc1 (stereo not drawn) | 0.018
Cc1c(Cc2c(F)cccc2F)nc(SCC(=O)c2ccc([N+](=O)[O-])cc2)[nH]c1=O | 0.95
CCC(c1nc(SCc2ccc(OC)cc2)[nH]c(=O)c1C)c1c(F)cccc1F (stereo not drawn) | 0.047
COc1ccc(CSc2nc(C(C)c3c(F)cccc3F)c(C)c(=O)[nH]2)cc1 (stereo not drawn) | 0.003
Cc1c(Cc2ccc(C#N)cc2)nc(SCC(=O)c2ccccc2)[nH]c1=O | > 20
COc1ccc(C#CCSc2nc(C(C)c3c(Cl)cccc3Cl)c(C)c(=O)[nH]2)cc1 (stereo not drawn) | 0.005
CCc1c(Cc2c(Cl)cccc2Cl)nc(SC/C=C/c2ccc([N+](=O)[O-])cc2)[nH]c1=O | 2.5
COc1ccc(COCCSc2nc(Cc3c(Cl)cccc3Cl)c(C)c(=O)[nH]2)cc1 | 0.063
COc1ccc(/C=C/Sc2nc(Cc3c(Cl)cccc3Cl)c(C)c(=O)[nH]2)cc1 | 1.98
CCc1c(Cc2c(F)cccc2F)nc(SCc2ccc(OC)cc2)[nH]c1=O | 0.03
Cc1c(Cc2c(F)cccc2F)nc(SCC(=O)c2ccc(Cl)cc2)[nH]c1=O | 7.5
COc1ccc(COCCSc2nc(C(C)c3c(F)cccc3F)c(C)c(=O)[nH]2)cc1 (stereo not drawn) | 0.0082
COc1ccc(COCCSc2nc(C(C)c3c(Cl)cccc3Cl)c(C)c(=O)[nH]2)cc1 (stereo not drawn) | 0.022
CCc1c(C(C)c2c(F)cccc2F)nc(SC/C=C/c2ccc(C#N)cc2)[nH]c1=O (stereo not drawn) | 0.048
